Results taken from article PMC2834294 (Chemistry & biology, 2010).
Entries after “also recorded” stand apart in the source; their conditions may differ.

Tests used:
Type in all cases: cell-based
danio rerio TRPN1 = danio rerio TRPN1 (Danio rerio, UniProt Q7T1G6); details: for Emax: HEK293, read-out: Max % Activation (Control)
Summary of the method: (§1)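 HEK293 lines stably expressed YFP-fused human TRPML3 or zebrafish TRPN1 (G418 0.8 mg/ml, twice subcloned) and were plated at 1,500 cells/well for 23 h at 37 °C. After Fluo-8 loading (1 h 37 °C, 30 min RT), a 5 s basal read and 120 s post-addition read were taken. Max/basal ratios were normalized to DMSO and carbachol (87 µM).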

TRPML3 [1] = biological target: T1, TRPML3 (Homo sapiens, UniProt Q8TDD5); test: Fura-2 calcium imaging, HEK293 cells transiently expressing TRPML3; details: for ⊗F340/F380 (TRPML3): 10 µM compound, mean ±SEM (n≥3); for kinetics of intracellular calcium increase: TRPML3-transfected HEK293 cells
T1 sequence (Q8TDD5 1-553): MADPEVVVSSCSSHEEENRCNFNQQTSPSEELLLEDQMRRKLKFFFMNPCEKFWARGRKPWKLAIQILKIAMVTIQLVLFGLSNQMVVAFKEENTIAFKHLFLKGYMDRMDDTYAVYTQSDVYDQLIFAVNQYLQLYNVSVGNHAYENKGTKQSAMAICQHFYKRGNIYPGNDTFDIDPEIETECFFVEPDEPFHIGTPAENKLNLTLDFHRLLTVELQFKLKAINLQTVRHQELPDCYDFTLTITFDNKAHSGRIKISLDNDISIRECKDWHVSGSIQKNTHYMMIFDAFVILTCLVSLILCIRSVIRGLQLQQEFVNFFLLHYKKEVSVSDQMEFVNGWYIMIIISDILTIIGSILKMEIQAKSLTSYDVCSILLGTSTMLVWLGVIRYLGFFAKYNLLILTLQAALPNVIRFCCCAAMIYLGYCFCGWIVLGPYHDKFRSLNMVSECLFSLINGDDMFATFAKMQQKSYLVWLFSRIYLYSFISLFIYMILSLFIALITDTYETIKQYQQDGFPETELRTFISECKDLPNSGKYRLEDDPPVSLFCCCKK
Summary of the method: (§2)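 HEK293 cells were transiently transfected (Genejammer) with the human channel construct or YFP control and measured 24 h later. Cells on glass coverslips were loaded with 4 µM fura-2-AM in bath solution (mM: 138 NaCl, 6 KCl, 2 MgCl2, 2 CaCl2, 10 HEPES, 5.5 D-glucose; pH 7.4). Compounds were applied at 10 µM and the F340/F380 ratio recorded. Values are mean ± SEM, n≥3.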

TRPML3 [2] = biological target: T1, TRPML3; test: Whole-cell patch-clamp, HEK293 cells transiently transfected with TRPML3; details: for nA/pF (-80 mV) (TRPML3): current density at −80 mV, 10 µM in standard bath solution, mean ±SEM (n≥3); for average current density relative to constitutively active TRPML3 A419P: whole-cell, −80 mV
Summary of the method: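 Whole-cell patch clamp was done on HEK293 cells 24 h after transient transfection with human TRPML3 or YFP; constitutively active TRPML3(A419P) cells served as positive control. Bath solution (mM): 138 NaCl, 5.4 KCl, 2 MgCl2, 2 CaCl2, 10 HEPES, 10 d-glucose; pH 7.4. Pipette solution (mM): 140 CsCl, 10 HEPES, 3 ATP-Na, 1 BAPTA, 2 MgCl2; pH 7.2. Compounds at 10 µM were perfused. Capacitance-normalized current at −80 mV is reported as mean ± SEM, n≥3.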

TRPML3 [3] = biological target: T1, TRPML3; details: HEK293, read-out: Max % Activation (TRPML3)
Summary of the method: as §1

TRPML3 [4] = biological target: T1, TRPML3; test: Whole-cell patch-clamp with intracellular application; details: for response to intracellular application (infusion): whole-cell, −80 mV
TRPML3 [5] = biological target: T1, TRPML3; test: Excised; details: patches held at −80 mV
[6] = biological target: T2, TRPML3 coexpressed with TRPML1 (Homo sapiens, UniProt Q8TDD5); test: Calcium imaging, HEK293 cells coexpressing TRPML3 with TRPML1; details: 10 µM
T2 sequence (Q8TDD5 1-553): T1 sequence (Q8TDD5 1-553)
Summary of the method: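 Human TRPML3 and TRPML1 were transiently coexpressed in HEK293 cells (Genejammer) and imaged 24 h post-transfection. Cells on glass coverslips were loaded with 4 μM fura-2-AM in bath solution (mM: 138 NaCl, 6 KCl, 2 MgCl₂, 2 CaCl₂, 10 HEPES, 5.5 D-glucose, pH 7.4) and read on a monochromator imaging system. Test compound was 10 μM. Mean ± SEM, n≥3 independent experiments, 20–30 cells each.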

TRPML1(NC) = TRPML1(NC) (Homo sapiens, UniProt Q9GZU1); test: Fura-2 calcium imaging, HEK293 cells expressing TRPML1; details: 10 µM, plasma membrane-localized TRPML1 variant
Summary of the method: as §2

[7] = system: YFP-expressing HEK293 cells; test: Fura-2 calcium imaging, YFP-expressing HEK293 cells; details: mean ±SEM (n≥3)
Summary of the method: as §2

TRPML2 = biological target: T3, TRPML2 (Homo sapiens, UniProt Q8IZK6); test: Fura-2 calcium imaging, HEK293 cells expressing TRPML2; details: 10 µM
T3 sequence (Q8IZK6 1-566): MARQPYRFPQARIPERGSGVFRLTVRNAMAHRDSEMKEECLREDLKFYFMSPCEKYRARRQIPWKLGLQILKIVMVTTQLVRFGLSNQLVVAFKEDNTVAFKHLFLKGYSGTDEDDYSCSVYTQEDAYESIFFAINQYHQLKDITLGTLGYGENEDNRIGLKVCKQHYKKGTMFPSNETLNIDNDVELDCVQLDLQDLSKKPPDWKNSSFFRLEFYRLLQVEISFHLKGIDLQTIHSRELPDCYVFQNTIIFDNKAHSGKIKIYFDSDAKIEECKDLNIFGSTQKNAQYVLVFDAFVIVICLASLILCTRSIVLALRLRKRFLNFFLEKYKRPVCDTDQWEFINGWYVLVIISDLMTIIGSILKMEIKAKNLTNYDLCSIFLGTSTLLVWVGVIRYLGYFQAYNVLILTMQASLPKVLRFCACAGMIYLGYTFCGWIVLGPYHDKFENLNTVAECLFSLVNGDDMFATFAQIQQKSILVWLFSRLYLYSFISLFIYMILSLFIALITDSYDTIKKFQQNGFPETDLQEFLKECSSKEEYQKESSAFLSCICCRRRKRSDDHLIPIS
Summary of the method: as §2

Chain of danio rerio TRPN1 (Q7T1G6 1-1614): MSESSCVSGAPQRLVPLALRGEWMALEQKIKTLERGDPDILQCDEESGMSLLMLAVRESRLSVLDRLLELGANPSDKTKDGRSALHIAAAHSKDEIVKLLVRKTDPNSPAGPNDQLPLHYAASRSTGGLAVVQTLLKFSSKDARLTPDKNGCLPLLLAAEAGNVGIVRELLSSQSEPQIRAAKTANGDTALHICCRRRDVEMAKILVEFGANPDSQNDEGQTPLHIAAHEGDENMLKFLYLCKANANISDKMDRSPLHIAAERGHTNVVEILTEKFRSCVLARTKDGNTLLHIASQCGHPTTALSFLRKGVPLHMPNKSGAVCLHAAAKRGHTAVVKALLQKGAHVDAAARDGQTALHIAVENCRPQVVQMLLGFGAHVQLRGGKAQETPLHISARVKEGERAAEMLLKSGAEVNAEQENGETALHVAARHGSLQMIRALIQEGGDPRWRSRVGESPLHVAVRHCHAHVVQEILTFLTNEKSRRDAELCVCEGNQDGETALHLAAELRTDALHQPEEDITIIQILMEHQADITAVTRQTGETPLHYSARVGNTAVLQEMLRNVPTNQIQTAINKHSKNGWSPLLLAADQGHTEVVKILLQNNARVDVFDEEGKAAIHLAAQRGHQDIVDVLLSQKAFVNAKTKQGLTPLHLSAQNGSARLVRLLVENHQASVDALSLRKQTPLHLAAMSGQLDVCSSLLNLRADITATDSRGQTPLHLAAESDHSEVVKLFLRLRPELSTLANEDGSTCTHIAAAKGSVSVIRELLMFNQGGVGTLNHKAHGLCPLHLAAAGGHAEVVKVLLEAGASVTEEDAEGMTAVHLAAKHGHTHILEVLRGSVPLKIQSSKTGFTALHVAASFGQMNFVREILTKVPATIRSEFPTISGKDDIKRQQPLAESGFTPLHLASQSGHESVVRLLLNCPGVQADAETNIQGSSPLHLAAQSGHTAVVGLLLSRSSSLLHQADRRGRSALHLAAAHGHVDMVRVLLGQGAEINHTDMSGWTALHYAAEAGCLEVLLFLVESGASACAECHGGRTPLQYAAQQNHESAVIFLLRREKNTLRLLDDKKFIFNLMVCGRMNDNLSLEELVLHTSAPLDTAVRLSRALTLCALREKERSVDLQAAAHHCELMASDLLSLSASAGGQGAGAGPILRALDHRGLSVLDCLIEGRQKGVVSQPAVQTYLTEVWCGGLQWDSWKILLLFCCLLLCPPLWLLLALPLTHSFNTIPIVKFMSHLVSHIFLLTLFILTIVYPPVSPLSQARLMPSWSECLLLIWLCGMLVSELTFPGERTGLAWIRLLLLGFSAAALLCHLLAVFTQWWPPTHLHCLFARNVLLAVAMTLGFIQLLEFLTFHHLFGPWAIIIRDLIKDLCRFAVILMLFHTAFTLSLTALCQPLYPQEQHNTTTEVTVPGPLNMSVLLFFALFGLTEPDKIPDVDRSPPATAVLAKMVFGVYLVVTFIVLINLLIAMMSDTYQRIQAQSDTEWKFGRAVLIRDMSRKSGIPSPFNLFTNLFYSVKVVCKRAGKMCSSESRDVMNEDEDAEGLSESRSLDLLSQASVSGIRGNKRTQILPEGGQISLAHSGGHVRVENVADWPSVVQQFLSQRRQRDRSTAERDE
Chain of TRPML1(NC) (Q9GZU1 17-572 limits assumed): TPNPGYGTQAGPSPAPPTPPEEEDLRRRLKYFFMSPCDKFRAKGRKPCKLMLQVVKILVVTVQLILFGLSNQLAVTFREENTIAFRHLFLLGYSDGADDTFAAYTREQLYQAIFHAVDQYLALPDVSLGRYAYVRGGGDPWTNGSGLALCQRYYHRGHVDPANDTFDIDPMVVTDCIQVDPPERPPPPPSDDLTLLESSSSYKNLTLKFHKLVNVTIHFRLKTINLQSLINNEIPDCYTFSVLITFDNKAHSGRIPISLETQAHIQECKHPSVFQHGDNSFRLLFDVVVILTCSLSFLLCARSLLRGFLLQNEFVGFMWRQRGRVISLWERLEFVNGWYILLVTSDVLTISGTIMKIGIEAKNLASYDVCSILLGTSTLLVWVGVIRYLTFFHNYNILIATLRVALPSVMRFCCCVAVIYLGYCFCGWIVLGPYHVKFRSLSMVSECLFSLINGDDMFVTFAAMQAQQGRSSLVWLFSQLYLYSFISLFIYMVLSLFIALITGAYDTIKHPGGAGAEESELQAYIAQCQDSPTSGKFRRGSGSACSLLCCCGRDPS

| SMILES | EC50 (danio rerio TRPN1) [µM] | Emax (danio rerio TRPN1) [%] | ⊗F340/F380 (TRPML3) (TRPML3 [1]) | nA/pF (-80 mV) (TRPML3) (TRPML3 [2]) [nA/pF] | Emax (TRPML3 [3]) [%] | intracellular calcium response in TRPML3-transfected cells (TRPML3 [1]) | TRPML3 activation in whole-cell patch-clamp (TRPML3 [2]; control compound) | TRPML3 activity in excised patches (TRPML3 [5]) | cell membrane permeability (TRPML3 [4]; inferred from intracellular infusion experiment) | response in HEK293 cells expressing TRPML2 (TRPML2) | response to intracellular application (infusion) (TRPML3 [4]) | calcium imaging response when TRPML1 was coexpressed with TRPML3 [6] | activation of mutant TRPML1(NC) isoform (TRPML1(NC)) | average current density relative to constitutively active TRPML3 A419P (TRPML3 [2]) | ⊗F340/F380 (Control) [7] | kinetics of intracellular calcium increase (TRPML3 [1]) |
| --- | --- | --- | --- | --- | --- | --- | --- | --- | --- | --- | --- | --- | --- | --- | --- | --- |
| Cc1ccc(S(=O)(=O)n2nccc2-c2c(-c3ccc(Cl)cc3)noc2C)cc1 [SF-11, 3-(4-chlorophenyl)-5-methyl-4-[2-(4-methylphenyl)sulfonylpyrazol-3-yl]-1,2-oxazole] | > 29.9 | 8 ± 1 | 0.72 ±0.05 | −0.14 ±0.02 | 135 ± 20 | – | – | – | – | – | elicited responses when applied intracellularly | – | – | – | – | – |
| COc1ccccc1C1CN=NC12CCCc1ccccc1C2=O (stereo not shown) [SF-61, 4-(2-methoxyphenyl)spiro[3,4-dihydropyrazole-5,8’-6,7-dihydro-5H-benzo[7]annulene]-9’-one] | > 29.9 | 2 ± 1 | 0.56 ±0.03 | −0.07 ±0.01 | 102 ± 22 | – | – | – | – | – | – | – | – | – | – | – |
| O=S(=O)(Nc1ccccc1N1CCOCC1)c1ccc(Cl)s1 [SF-23, 5-chloro-N-(2-morpholin-4-ylphenyl)thiophene-2-sulfonamide] | > 29.9 | 1 ± 1 | 0.93 ±0.07 | −0.37 ±0.08 | 174 ± 1 | – | – | markedly increased TRPML3 activity | – | – | – | strong reduction of the calcium imaging responses | – | comparable to average current densities obtained from cells expressing the constitutively active varitint-waddler mutant isoform A419P | 0.005 ±0.005 | – |
| Cc1ccc(N2CCN(S(=O)(=O)N3CCCCC3)CC2)c(C)c1 [SF-41, 1-(2,4-dimethylphenyl)-4-piperidin-1-ylsulfonylpiperazine] | > 29.9 | 12 ± 1 | 0.99 ±0.07 | −0.42 ±0.07 | 138 ± 12 | – | – | – | – | elicited responses | – | – | – | Stronger responses | 0.015 ±0.001 | much more rapid increase than the other compounds |
| Cc1ccccc1S(=O)(=O)c1c(C)cc(C)n(C(C)C)c1=O [SF-81, 4,6-dimethyl-3-(2-methylphenyl)sulfonyl-1-propan-2 ylpyridin-2-one] | > 29.9 | 1 | 0.62 ±0.05 | – | 138 ± 21 | – | – | – | – | elicited responses | – | – | – | comparable to average current densities obtained from cells expressing the constitutively active varitint-waddler mutant isoform A419P | – | – |
| CCOc1ccc(S(=O)(=O)N2CCCCCC2)c2ccccc12 [SF-31, 1-(4-ethoxynaphthalen-1-yl)sulfonylazepane] | > 29.9 | 2 ± 1 | 1.00 ±0.10 | −0.19 ±0.03 | 130 ± 20 | – | – | – | – | – | – | – | – | comparable to average current densities obtained from cells expressing the constitutively active varitint-waddler mutant isoform A419P | −0.011 ±0.001 | – |

Further lines, with some results ahead:

| EC50 (danio rerio TRPN1) [µM] | Emax (danio rerio TRPN1) [%] | ⊗F340/F380 (TRPML3) (TRPML3 [1]) | nA/pF (-80 mV) (TRPML3) (TRPML3 [2]) [nA/pF] | Emax (TRPML3 [3]) [%] | intracellular calcium response in TRPML3-transfected cells (TRPML3 [1]) | TRPML3 activation in whole-cell patch-clamp (TRPML3 [2]; control compound) | TRPML3 activity in excised patches (TRPML3 [5]) | cell membrane permeability (TRPML3 [4]; inferred from intracellular infusion experiment) | response in HEK293 cells expressing TRPML2 (TRPML2) | SMILES | response to intracellular application (infusion) (TRPML3 [4]) | calcium imaging response when TRPML1 was coexpressed with TRPML3 [6] | activation of mutant TRPML1(NC) isoform (TRPML1(NC)) | average current density relative to constitutively active TRPML3 A419P (TRPML3 [2]) | ⊗F340/F380 (Control) [7] | kinetics of intracellular calcium increase (TRPML3 [1]) |
| --- | --- | --- | --- | --- | --- | --- | --- | --- | --- | --- | --- | --- | --- | --- | --- | --- |
| > 29.9 | 2 ± 1 | 0.52 ±0.05 | −0.02 ±0.01 | 119 ± 5 | – | – | – | – | – | CCOc1ccc(S(=O)(=O)N2CCCCC2)c(C)c1C [SF-32, 1-(4-ethoxy-2,3-dimethylphenyl)sulfonylpiperidine] | – | – | – | – | – | – |
| – | – | – | – | – | did not elicit any responses | did not activate TRPML3 | – | – | – | CCCN(CCC)S(=O)(=O)c1ccc(C(=O)O)cc1 [probenicid, 4-(dipropylsulfamoyl)benzoic acid, reference compound] | – | – | – | – | – | – |
| > 29.9 | 1 | 1.00 ±0.07 | −0.24 ±0.06 | 156 ± 16 | – | – | markedly increased TRPML3 activity | not cell permeable | – | O=S(=O)(Nc1ccccc1N1CCCCC1)c1ccc(Cl)s1 [SF-22, 5-chloro-N-(2-piperidin-1-ylphenyl)thiophene-2-sulfonamide] | did not elicit a response when infused into the cells | strong reduction of the calcium imaging responses | able to activate this channel; also recorded: can be activated by compound SF-22 | comparable to average current densities obtained from cells expressing the constitutively active varitint-waddler mutant isoform A419P | – | – |
| > 29.9 | 2 ± 1 | 0.65 ±0.10 | −0.06 ±0.02 | 119 ± 21 | – | – | – | – | – | CCCOc1cc(C)c(Cl)cc1S(=O)(=O)N(CC)CC [SF-33, 5-chloro-N,N-diethyl-4-methyl-2-propoxybenzenesulfonamide] | – | – | – | – | – | slowest kinetics |
| > 29.9 | 6 | 1.15 ±0.06 | −0.33 ±0.10 | 151 ± 14 | – | – | – | – | – | CCOc1ccc(S(=O)(=O)NC(C)(C)C)cc1-c1nc(=O)c2c([nH]1)c(C(C)(C)C)nn2C [SN-1, N-tert-butyl-3-(3-tert-butyl-1-methyl-7-oxo-4H-pyrazolo[4,3-d]pyrimidin-5-yl)-4-ethoxybenzenesulfonamide] | – | – | – | comparable to average current densities obtained from cells expressing the constitutively active varitint-waddler mutant isoform A419P | 0.005 ±0.004 | – |
